Data reported in ChEMBL document CHEMBL1130212, “Synthesis and structure-activity relationships of 6,7-benzomorphan derivatives as antagonists of the NMDA receptor-channel complex” (J Med Chem, 1997).
pKi: −log10 of the molar value.

Columns and labels:
Mus musculus [1] = experiment: Effective dose at which half of the mice were protected against the lethality induced by 200 mg/kg NMDA.; format: functional; settings: read-out: ID50 (the source's name)
Method in brief: (§1)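 Male mice (20 to 30 g), groups of five, given test compound s.c. (0.01 mL/g) at different doses; NMDA 200 mg/kg i.p. 15 min later. Each mouse observed 20 min in an individual jar; percentage dying recorded. ID50 from log-probit analysis of four doses, or mean ± SEM of up to four independent experiments.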

Glutamate NMDA receptor = experiment: Inhibition of [3H]MK-801 binding to N-methyl-D-aspartate glutamate receptor in rat brain cortical membranes.; format: cell membranes, Membrane
Mu-type opioid receptor = Mu-type opioid receptor (Rattus norvegicus, UniProt P33535); experiment: Inhibition of [3H]dihydromorphine binding to opioid receptor mu 1 in rat brain cortical membranes.; format: cell membranes, Membrane
Mu-type opioid receptor, sequence (P33535 whole entry): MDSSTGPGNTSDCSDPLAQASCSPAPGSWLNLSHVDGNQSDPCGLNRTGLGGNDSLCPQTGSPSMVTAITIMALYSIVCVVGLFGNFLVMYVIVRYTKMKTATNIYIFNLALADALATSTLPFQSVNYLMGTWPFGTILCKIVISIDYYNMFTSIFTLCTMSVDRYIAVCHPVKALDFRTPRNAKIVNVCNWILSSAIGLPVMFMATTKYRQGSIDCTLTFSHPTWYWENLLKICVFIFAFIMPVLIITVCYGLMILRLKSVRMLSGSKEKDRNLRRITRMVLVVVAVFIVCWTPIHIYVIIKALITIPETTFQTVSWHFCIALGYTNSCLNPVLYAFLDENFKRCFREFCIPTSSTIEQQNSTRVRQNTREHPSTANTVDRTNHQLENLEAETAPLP
Method in brief: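 Rat brain without cerebellum membranes incubated 30 min at 25 °C with 0.5 nmol/L [3H]dihydromorphine. Binding stopped by rapid filtration; filter radioactivity counted by scintillation. Ki from computer-aided curve fitting.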

Mus musculus [2] = experiment: The ID50 value represent the effective dose at which half of the mice were protected against the lethality induced by 200 mg/kg NMDA; format: functional; settings: read-out: ID50 (the source's name); method in brief: as §1
Mus musculus [3] = experiment: The ID50 values represent the effective dose at which half of the mice were protected against the lethality induced by 200 mg/kg NMDA; format: functional; settings: read-out: ID50 (the source's name); method in brief: as §1

Compound | ED50 (Mus musculus [1]) [mg/kg] | pKi (Glutamate NMDA receptor) | pKi (Mu-type opioid receptor) | ED50 (Mus musculus [2]) [mg/kg] | ED50 (Mus musculus [3]) [mg/kg]
CC[C@H](CN1CC[C@]2(C)c3cc(O)ccc3C[C@@H]1[C@H]2C)OC | 3 | 6.25 |  |  | 
CO[C@@H](C)CN1CC[C@@]2(C)c3ccc(O)cc3C[C@@H]1C2(C)C | 2.1 | 8.15 | 7.74 |  | 
CCCN1CC[C@]2(C)c3cc(O)ccc3C[C@@H]1[C@@H]2C | > 30 | 6.23 |  |  | 
CO[C@H](C)CN1CC[C@@]2(C)c3ccc(O)cc3C[C@@H]1C2(C)C | 0.4 | 8.35 | 5.47 |  | 
CCC[C@@H](CN1CC[C@]2(C)c3cc(O)ccc3C[C@@H]1[C@H]2C)OC |  | 6.31 |  |  | 
CO[C@H](C)CN1CC[C@]2(C)c3cc(O)ccc3C[C@@H]1[C@@H]2C | 7.2 | 6.61 | 6.84 |  | 
CO[C@@H](C)CN1CC[C@@]2(C)c3cc(O)ccc3C[C@H]1[C@@H]2C |  | < 4.00 |  |  | 
CO[C@@H](C)CN1CC[C@@]2(C)c3ccccc3C[C@@H]1C2(C)C | 23 | 7.80 | 6.84 |  | 
CCO[C@H](C)CN1CC[C@]2(C)c3cc(O)ccc3C[C@@H]1[C@@H]2C |  | 5.74 |  |  | 
C=CCN1CC[C@@]2(C)c3cc(O)ccc3C[C@H]1[C@H]2C | 8.2 | 5.92 |  |  | 
CO[C@H](C)CN1CC[C@@]2(C)c3cc(O)ccc3C[C@H]1[C@@H]2C | > 30 | 4.12 | 4.46 |  | 
CO[C@H](C)CN1CC[C@]2(C)c3cc(O)ccc3C[C@H]1C2(C)C |  | 4.86 | 4.85 |  | 
CO[C@H](C)CN1CC[C@@]2(C)c3ccccc3C[C@@H]1C2(C)C |  | 7.52 | 4.37 | 6.8 | 
CO[C@H](C)CN1CC[C@]2(C)c3cc(O)ccc3C[C@@H]1[C@H]2C | 0.9 | 6.71 | 6.67 |  | 
C=CCN1CCC2(C)c3c(O)cccc3CC1C2(C)C (configuration not stated) | 1.7 | 6.97 |  |  | 
COC(C)(C)CN1CC[C@]2(C)c3cc(O)ccc3C[C@@H]1[C@@H]2C | 2.9 | 6.55 | 8.25 |  | 
CCO[C@@H](C)CN1CC[C@]2(C)c3cc(O)ccc3C[C@@H]1[C@@H]2C |  | 5.94 |  |  | 
CO[C@H](C)CN1CC[C@@]2(C)c3cc(O)ccc3C[C@H]1[C@H]2C | > 30 | 5.02 | 4.74 |  | 
CO[C@@H](C)CN1CC[C@@]2(C)c3c(O)cccc3C[C@@H]1C2(C)C | 0.8 | 7.82 | 7.68 |  | 
COC(C)(C)CN1CC[C@]2(C)c3cc(O)ccc3C[C@@H]1[C@H]2C | 5.5 | 6.66 |  |  | 
CO[C@H](C)CN1CC[C@]2(C)c3ccc(O)cc3C[C@H]1C2(C)C |  | 6.26 |  |  | 
CCC[C@H](CN1CC[C@]2(C)c3cc(O)ccc3C[C@@H]1[C@H]2C)OC |  | 5.74 |  |  | 
CO[C@@H](C)CN1CC[C@]2(C)c3cc(O)ccc3C[C@H]1C2(C)C | > 30 | 4.30 | 5.22 |  | 
C=CCN1CCC2(C)c3cc(O)ccc3CC1C2(C)C (configuration not stated) | 4.7 | 6.42 |  |  | 

Compound | ED50 (Mus musculus [1]) [mg/kg] | pKi (Glutamate NMDA receptor) | pKi (Mu-type opioid receptor) | ED50 (Mus musculus [2]) [mg/kg] | ED50 (Mus musculus [3]) [mg/kg]
CO[C@H](C)CN1CC[C@@]2(C)c3c(O)cccc3C[C@@H]1C2(C)C | 0.5 | 7.47 | 4.94 |  | 
CCCN1CC[C@@]2(C)c3cc(O)ccc3C[C@H]1[C@H]2C | > 30 | 5.55 |  |  | 
CO[C@@H](C)CN1CC[C@@]2(C)c3cc(O)ccc3C[C@@H]1C2(C)C | 0.2 | 8.25 | 8.80 |  | 
C=CCN1CCC2(C)c3cccc(O)c3CC1C2(C)C (configuration not stated) | 10.4 | 6.20 |  |  | 
CO[C@H](C)CN1CC[C@@]2(C)c3cc(O)ccc3C[C@@H]1C2(C)C | 0.7 | 7.91 | 6.97 |  | 
CO[C@@H](C)CN1CC[C@]2(C)c3cc(O)ccc3C[C@@H]1[C@H]2C | 0.6 | 7.45 | 8.46 |  | 
C=CCN1CCC2(C)c3ccc(O)cc3CC1C2(C)C (configuration not stated) | 5 | 7.00 |  |  | 
CO[C@@H](C)CN1CC[C@]2(C)c3ccc(O)cc3C[C@H]1C2(C)C | 81 | 6.16 | 5.87 |  | 
CS[C@H](C)CN1CC[C@]2(C)c3cc(O)ccc3C[C@@H]1[C@H]2C |  | 6.39 | 6.63 |  | 
CC[C@@H](CN1CC[C@]2(C)c3cc(O)ccc3C[C@@H]1[C@H]2C)OC | 0.3 | 7.18 |  |  | 
CO[C@H](C)CN1CC[C@]2(C)c3c(O)cccc3C[C@H]1C2(C)C |  | 6.44 |  |  | 
CCO[C@H](C)CN1CC[C@]2(C)c3cc(O)ccc3C[C@@H]1[C@H]2C |  | 5.89 |  |  | 
CCCN1CC[C@]2(C)c3cc(O)ccc3C[C@@H]1[C@H]2C |  | 6.43 |  |  | 
C[C@@H]1[C@H]2Cc3ccc(O)cc3[C@@]1(C)CCN2C[C@@H](C)O |  | 6.37 |  |  | 
CS[C@@H](C)CN1CC[C@]2(C)c3cc(O)ccc3C[C@@H]1[C@@H]2C | 1.7 | 6.65 | 8.49 |  | 
CO[C@@H](C)CN1CC[C@@]2(C)c3cc(O)ccc3C[C@H]1[C@H]2C | > 30 | 4.66 | 5.28 |  | 
CS[C@H](C)CN1CC[C@]2(C)c3cc(O)ccc3C[C@@H]1[C@@H]2C |  | 5.96 | 8.11 |  | 
C=CCN1CC[C@]2(C)c3cc(O)ccc3C[C@@H]1[C@@H]2C | > 30 | 5.82 |  |  | 
COCCCN1CC[C@]2(C)c3cc(O)ccc3C[C@@H]1[C@@H]2C |  | 6.00 |  |  | > 30
CCCN1CC[C@@]2(C)c3cc(O)ccc3C[C@H]1[C@@H]2C |  | 4.36 |  |  | 
CCO[C@@H](C)CN1CC[C@]2(C)c3cc(O)ccc3C[C@@H]1[C@H]2C |  | 5.90 |  |  | 
CO[C@@H](C)CN1CC[C@]2(C)c3cc(O)ccc3C[C@@H]1[C@@H]2C | 2.3 | 6.63 | 9.00 |  | 
CS[C@@H](C)CN1CC[C@]2(C)c3cc(O)ccc3C[C@@H]1[C@H]2C | 2.1 | 7.08 | 7.01 |  | 
